Results on 40 compounds are retold here after ChEMBL document CHEMBL1157562, “Piperazinyl glutamate pyridines as potent orally bioavailable P2Y12 antagonists for inhibition of platelet aggregation” (J Med Chem, 2010).

A short description of assay [1]: Antiplatelet aggregation activity against adenosine diphosphate-induced human platelet rich plasma assessed as inhibition of platelet aggregation by turbidimetric method. Type of assay: functional. Particulars: Homo sapiens, Platelet, Plasma. The method in brief: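 Human PRP, prepared by two-step centrifugation and adjusted to 330 000 platelets/μL with PPP. Compound was preincubated 5 min at 37 °C in 0.5% DMSO, then 20 μM ADP was added. OD626 was read kinetically for 15 min at 37 °C with mixing between reads.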

A further assay concerns the target P2Y purinoceptor 12 (Homo sapiens, UniProt Q9H244). Put plainly: Displacement of [33P]ADP from human recombinant P2Y12 receptor expressed in CHO cells. Type of assay: cell-based. The method in brief: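 Washed membranes from CHO cells expressing synthetic human P2Y12, incubated 1 h at room temperature with 0.2 nM 33P-MeSADP in 50 mM Tris/100 mM NaCl/1 mM EDTA. Compound was tested as a 7-point 3-fold series in triplicate. Nonspecific binding was defined with 300 nM 2-MeSADP, followed by filtration.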

A further assay has as its system Platelet. As to the kind of experiment: Relative potency, ratio of IC50 for drug to IC50 for AZD-6140 for platelet aggregation in human platelet rich plasma. Type of assay: functional.

Chain of P2Y purinoceptor 12 (Q9H244 whole entry): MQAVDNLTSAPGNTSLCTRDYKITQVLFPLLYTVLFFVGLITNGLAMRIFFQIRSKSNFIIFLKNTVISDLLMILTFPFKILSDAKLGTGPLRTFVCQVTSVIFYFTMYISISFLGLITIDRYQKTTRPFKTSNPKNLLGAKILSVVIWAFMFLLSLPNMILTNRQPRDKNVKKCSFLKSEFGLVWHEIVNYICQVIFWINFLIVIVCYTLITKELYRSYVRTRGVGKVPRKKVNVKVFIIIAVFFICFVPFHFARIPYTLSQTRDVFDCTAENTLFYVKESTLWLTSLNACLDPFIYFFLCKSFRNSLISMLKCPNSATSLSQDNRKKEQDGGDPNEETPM

As to `CCCCCCOC(=O)N1CCN(C(=O)[C@H](CCC(=O)O)NC(=O)c2cc(OCC3CCNCC3)cc(-c3ccccc3)n2)CC1`, in assay [1], the IC50 (as a rule, the concentration that inhibits the measured activity by half) stood at 640 nM. Also, the Ki (commonly the dissociation constant of the complex between target and ligand, obtained from inhibition or displacement) at P2Y purinoceptor 12 was determined as 4.5 nM. For the same compound, the “Ratio IC50” value in the assay with Platelet turned out to be 1.3.
In the same order, the values of `CCCCCOC(=O)N1CCN(C(=O)[C@H](CCC(=O)O)NC(=O)c2cc(OCC3CCN(S(=O)(=O)CC)CC3)cc(-c3ccccc3)n2)CC1` are 2800 nM, 7.4 nM and 1.9.
In the same order, the values of `CCCCCOC(=O)N1CCN(C(=O)[C@H](CCC(=O)O)NC(=O)c2cc(NC(=O)NCC(=O)N(C)C)cc(-c3ccccc3)n2)CC1` are 3400 nM, 4.7 nM and 3.9.
The like results for `CCCCCOC(=O)N1CCN(C(=O)[C@H](CCC(=O)O)NC(=O)c2cc(N3CCC(NC)CC3)cc(-c3ccccc3)n2)CC1` were, in that order, 1000 nM, 6.5 nM and 1.1.
Turning to `CCCCOC(=O)N1CCN(C(=O)[C@H](CCC(=O)O)NC(=O)c2cc(OCCC3CCNCC3)cc(-c3ccccc3)n2)CC1`, the half-maximal inhibitory concentration (IC50) in assay [1] was determined as 460 nM. Moreover, the inhibitory constant (Ki) at P2Y purinoceptor 12 was 3 nM. The “Ratio IC50” value with Platelet is recorded as 0.45.
For the compound `CCCCOC(=O)N1CCN(C(=O)[C@H](CCC(=O)O)NC(=O)c2cc(OCCC3CCCNC3)cc(-c3ccccc3)n2)CC1` (stereo not given in full), the half-maximal inhibitory concentration (IC50) in assay [1] was determined as 1000 nM. Also, the Ki at P2Y purinoceptor 12 was determined as 2.5 nM. In addition, in the assay with Platelet, the “Ratio IC50” value stood at 0.67.
The like results for `CCCCCOC(=O)N1CCN(C(=O)[C@H](CCC(=O)O)NC(=O)c2cc(C(=O)N3CCN(C)CC3)cc(-c3ccccc3)n2)CC1` were, in that order, 530 nM, 5.8 nM and 0.72.
Consider `CCCCCOC(=O)N1CCN(C(=O)[C@H](CCC(=O)O)NC(=O)c2cc(C(=O)N(C)C)cc(-c3ccccc3)n2)CC1`, for which the IC50 in assay [1] was determined as 1100 nM. Further, the Ki on P2Y purinoceptor 12 amounted to 2.4 nM. The “Ratio IC50” value with Platelet is 1.
Turning to `CCOC(=O)N1CCN(C(=O)[C@H](CCC(=O)O)NC(=O)c2cc(OCCCCO)cc(-c3ccccc3)n2)CC1`, the IC50 in assay [1] was 13000 nM. Moreover, the Ki at P2Y purinoceptor 12 came out at 132 nM. The “Ratio IC50” value in the assay on Platelet is on record as 13.
The like results for `CCCCCOC(=O)N1CCN(C(=O)[C@H](CCC(=O)O)NC(=O)c2cc(OCCC)cc(-c3ccccc3)n2)CC1` were, in that order, 22000 nM, 18 nM and 28.
The like results for `CCCCCOC(=O)N1CCN(C(=O)[C@H](CCC(=O)O)NC(=O)c2cc(OC3CCNCC3)cc(-c3ccccc3)n2)CC1` were, in that order, 500 nM, 3.5 nM and 0.64.
The like results for `CCCCCOC(=O)N1CCN(C(=O)[C@H](CCC(=O)O)NC(=O)c2cc(NC(=O)N3CCC(OC)CC3)cc(-c3ccccc3)n2)CC1` were, in that order, 5500 nM, 9.2 nM and 6.1.
Take `CCCCOC(=O)N1CCN(C(=O)[C@H](CCC(=O)O)NC(=O)c2cc(OCC3CCN(C(=O)C(F)(F)F)CC3)cc(-c3ccccc3)n2)CC1`: in assay [1], the IC50 is 3000 nM. For the same compound, the Ki on P2Y purinoceptor 12 was 10 nM. Besides, the “Ratio IC50” value in the assay on Platelet is listed as 2.8.
Turning to `CCCCOC(=O)N1CCN(C(=O)[C@H](CCC(=O)O)NC(=O)c2cc(OC3CCN(C)CC3)cc(-c3ccccc3)n2)CC1`, the concentration for half-maximal inhibition (IC50) in assay [1] was 2000 nM. Also, the inhibition constant Ki at P2Y purinoceptor 12 came to 2.5 nM. The “Ratio IC50” value in the assay with Platelet is recorded as 1.9.
Turning to `CCCCOC(=O)N1CCN(C(=O)[C@H](CCC(=O)O)NC(=O)c2cc(OC3CCN(C(=O)COC)CC3)cc(-c3ccccc3)n2)CC1`, the IC50 in assay [1] came to 520 nM. The inhibition constant (Ki) on P2Y purinoceptor 12 is 2.4 nM. Also, the “Ratio IC50” value in the assay on Platelet is reported as 0.78.
Consider `CCCCCOC(=O)N1CCN(C(=O)[C@H](CCC(=O)O)NC(=O)c2cc(C(=O)N3CCCCC3)cc(-c3ccccc3)n2)CC1`, for which the IC50 in assay [1] was 910 nM. Besides, the inhibitory constant (Ki) on P2Y purinoceptor 12 worked out at 2.8 nM. For the same compound, the “Ratio IC50” value with Platelet turned out to be 2.2.
For the compound `CCCCOC(=O)N1CCN(C(=O)[C@H](CCC(=O)O)NC(=O)c2cc(OC(=O)N3CCOCC3)cc(-c3ccccc3)n2)CC1`, in assay [1], the 50% inhibitory concentration (IC50) was 760 nM. For the same compound, the Ki at P2Y purinoceptor 12 was found to be 1.7 nM. The “Ratio IC50” value in the assay on Platelet is listed as 0.75.
The like results for `CCCCCOC(=O)N1CCN(C(=O)[C@H](CCC(=O)O)NC(=O)c2cc(CCCOC)cc(-c3ccccc3)n2)CC1` were, in that order, 5000 nM, 8.4 nM and 6.6.
In the case of `CCCCOC(=O)N1CCN(C(=O)[C@H](CCC(=O)O)NC(=O)c2cc(OC(=O)N3CC[C@@H](OC)C3)cc(-c3ccccc3)n2)CC1`, in assay [1], the IC50 was 770 nM. Also, at P2Y purinoceptor 12, the inhibitory constant (Ki) was found to be 1.5 nM. Besides, the “Ratio IC50” value in the assay on Platelet is recorded as 0.97.
As for `CCCCCOC(=O)N1CCN(C(=O)[C@H](CCC(=O)O)NC(=O)c2cc(C(=O)N3CCN(C(C)=O)CC3)cc(-c3ccccc3)n2)CC1`, the concentration for half-maximal inhibition (IC50) in assay [1] stood at 320 nM. Moreover, at P2Y purinoceptor 12, the Ki amounted to 1.7 nM. Moreover, in the assay on Platelet, the “Ratio IC50” value is recorded as 0.48.
In the same order, the values of `CCCCOC(=O)N1CCN(C(=O)[C@H](CCC(=O)O)NC(=O)c2cc(OCCCCO)cc(-c3ccccc3)n2)CC1` are 4500 nM, 4.9 nM and 6.7.
In the same order, the values of `CCCCCOC(=O)N1CCN(C(=O)[C@H](CCC(=O)O)NC(=O)c2cc(CCCO)cc(-c3ccccc3)n2)CC1` are 1900 nM, 3.8 nM and 2.6.
In the same order, the values of `CCCCCOC(=O)N1CCN(C(=O)[C@H](CCC(=O)O)NC(=O)c2cc(NC(=O)C(F)(F)F)cc(-c3ccccc3)n2)CC1` are 8200 nM, 9.1 nM and 8.2.
For `CCCCCOC(=O)N1CCN(C(=O)[C@H](CCC(=O)O)NC(=O)c2cc(OC3CCN(C(C)C)CC3)cc(-c3ccccc3)n2)CC1`, in assay [1], the 50% inhibitory concentration (IC50) was determined as 480 nM. Besides, on P2Y purinoceptor 12, the Ki turned out to be 7 nM. In addition, the “Ratio IC50” value with Platelet is recorded as 0.68.
The like results for `CCCCCCOC(=O)N1CCN(C(=O)[C@H](CCC(=O)O)NC(=O)c2cc(N3CCC(N)CC3)cc(-c3ccccc3)n2)CC1` were, in that order, 2400 nM, 3.3 nM and 3.4.
Turning to `CCCCCOC(=O)N1CCN(C(=O)[C@H](CCC(=O)O)NC(=O)c2cc(OC(=O)N(C)C)cc(-c3ccccc3)n2)CC1`, in assay [1], the IC50 was found to be 2900 nM. Also, the inhibition constant Ki at P2Y purinoceptor 12 was 5.5 nM. Also, the “Ratio IC50” value in the assay with Platelet worked out at 1.7.
The like results for `CCCCCOC(=O)N1CCN(C(=O)[C@H](CCC(=O)O)NC(=O)c2cc(OC(=O)N3CCCCC3)cc(-c3ccccc3)n2)CC1` were, in that order, 2100 nM, 11 nM and 1.3.
`CCCCOC(=O)N1CCN(C(=O)[C@H](CCC(=O)O)NC(=O)c2cc(OCC3CCOCC3)cc(-c3ccccc3)n2)CC1`: in assay [1], the IC50 came out at 2300 nM. In addition, the Ki at P2Y purinoceptor 12 came out at 11 nM. Moreover, the “Ratio IC50” value with Platelet is 3.6.
With `CCCCOC(=O)N1CCN(C(=O)[C@H](CCC(=O)O)NC(=O)c2cc(OCCO)cc(-c3ccccc3)n2)CC1`, the IC50 in assay [1] is 7900 nM. Further, on P2Y purinoceptor 12, the inhibition constant Ki came out at 20 nM. In addition, the “Ratio IC50” value with Platelet amounted to 5.1.
In the same order, the values of `CCCCCOC(=O)N1CCN(C(=O)[C@H](CCC(=O)O)NC(=O)c2cc(N3CCC(CO)CC3)cc(-c3ccccc3)n2)CC1` are 1800 nM, 2.4 nM and 6.3.
The like results for `CCCCOC(=O)N1CCN(C(=O)[C@H](CCC(=O)O)NC(=O)c2cc(OC3CCN(C(C)=O)CC3)cc(-c3ccccc3)n2)CC1` were, in that order, 1200 nM, 2.8 nM and 1.1.
Take `CCCCCOC(=O)N1CCN(C(=O)[C@H](CCC(=O)O)NC(=O)c2cc(OC(=O)N3CCC(OCC)CC3)cc(-c3ccccc3)n2)CC1`: the IC50 in assay [1] came out at 590 nM. Moreover, the Ki at P2Y purinoceptor 12 is 6 nM. Besides, in the assay on Platelet, the “Ratio IC50” value is on record as 1.2.
On to `CCCCCOC(=O)N1CCN(C(=O)[C@H](CCC(=O)O)NC(=O)c2cc(C(=O)N(C)CCCN(C)C)cc(-c3ccccc3)n2)CC1`, for which, in assay [1], the IC50 turned out to be 420 nM. In addition, the inhibition constant (Ki) on P2Y purinoceptor 12 was determined as 8.6 nM. In the assay with Platelet, the “Ratio IC50” value came to 0.96.
In the same order, the values of `CCCCOC(=O)N1CCN(C(=O)[C@H](CCC(=O)O)NC(=O)c2cc(OC3CCN(C(=O)OCC)CC3)cc(-c3ccccc3)n2)CC1` are 3700 nM, 20 nM and 5.9.
The like results for `CCCCOC(=O)N1CCN(C(=O)[C@H](CCC(=O)O)NC(=O)c2cc(OCCC3CCCCN3)cc(-c3ccccc3)n2)CC1` (stereo not given in full) were, in that order, 810 nM, 3.7 nM and 0.88.
In the same order, the values of `CCCCCCOC(=O)N1CCN(C(=O)[C@H](CCC(=O)O)NC(=O)c2cc(OCCN)cc(-c3ccccc3)n2)CC1` are 4500 nM, 8.4 nM and 7.9.
For `CCCCCOC(=O)N1CCN(C(=O)[C@H](CCC(=O)O)NC(=O)c2cc(OC3CCN(C(=O)C(F)(F)F)CC3)cc(-c3ccccc3)n2)CC1`, the IC50 in assay [1] was 4700 nM. The inhibition constant (Ki) on P2Y purinoceptor 12 is 19 nM. The “Ratio IC50” value with Platelet is listed as 4.4.
The like results for `CCCCOC(=O)N1CCN(C(=O)[C@H](CCC(=O)O)NC(=O)c2cc(OCC3CCCNC3)cc(-c3ccccc3)n2)CC1` (stereo not given in full) were, in that order, 1200 nM, 3.7 nM and 0.57.
Consider `CCCCOC(=O)N1CCN(C(=O)[C@H](CCC(=O)O)NC(=O)c2cc(N3CCC(N)CC3)cc(-c3ccccc3)n2)CC1`, for which the concentration for half-maximal inhibition (IC50) in assay [1] was found to be 910 nM. On P2Y purinoceptor 12, the Ki was 3.5 nM. Moreover, the “Ratio IC50” value with Platelet is recorded as 1.2.
The like results for `CCCCOC(=O)N1CCN(C(=O)[C@H](CCC(=O)O)NC(=O)c2cc(OCC3CCN(C(C)C)CC3)cc(-c3ccccc3)n2)CC1` were, in that order, 410 nM, 4.5 nM and 0.33.
